# Among all 2,000 compounds or so, about 10 (0.5%) were called active.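 Rule for the calls: active = inhibition above 30%; inactive = the rest.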 Only a selection was taken, and actives are over-represented in it overall.
# Molecular target: Protein-arginine deiminase type-4 (Homo sapiens) (UniProt Q9UM07)
# Test: human PAD4 inhibitors, primary screen, biochemical, fluorescence polarization (AID 463073);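 note: 0% = PAD4 with DMSO and 100% = wells lacking PAD4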
# Settings: recombinant PAD4, RFA probe fluorescence polarization; at 5 µM; hits give high values
# Method in brief: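 Material – recombinant PAD4 · Amount – PAD4 at 2 µM in dispensed buffer, before additions · Medium – Ca2+-containing HEPES pH 7.6, TCEP · Doses – one dose, 5 µM final · Schedule – 30 min 25 °C preincubation, 5 h 37 °C labeling · Measured by – FP, ex 525 nm, em 598 nm · Benchmarks – wells lacking PAD4 as full-inhibition control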
# Sequence of Protein-arginine deiminase type-4 (Homo sapiens) (Q9UM07 whole entry, looked up): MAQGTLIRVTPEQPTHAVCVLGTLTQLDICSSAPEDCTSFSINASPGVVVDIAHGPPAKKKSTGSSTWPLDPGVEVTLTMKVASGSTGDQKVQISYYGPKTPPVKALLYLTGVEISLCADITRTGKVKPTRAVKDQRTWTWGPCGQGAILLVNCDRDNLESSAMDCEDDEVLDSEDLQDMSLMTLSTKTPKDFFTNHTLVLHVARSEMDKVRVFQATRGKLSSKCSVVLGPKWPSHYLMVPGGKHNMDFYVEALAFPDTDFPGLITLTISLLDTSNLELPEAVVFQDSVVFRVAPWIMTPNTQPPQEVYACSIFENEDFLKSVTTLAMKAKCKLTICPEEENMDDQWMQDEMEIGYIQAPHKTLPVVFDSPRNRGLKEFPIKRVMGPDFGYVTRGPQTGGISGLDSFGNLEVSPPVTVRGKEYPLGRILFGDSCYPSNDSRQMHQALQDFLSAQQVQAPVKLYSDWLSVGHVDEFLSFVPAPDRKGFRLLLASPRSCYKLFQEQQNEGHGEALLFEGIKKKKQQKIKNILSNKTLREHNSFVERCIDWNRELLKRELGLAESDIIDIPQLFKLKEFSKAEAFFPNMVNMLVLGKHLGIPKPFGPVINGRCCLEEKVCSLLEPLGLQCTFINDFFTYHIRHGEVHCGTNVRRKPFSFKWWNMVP
row,SMILES,inhibition
1,CC(=O)Oc1ccc(C2OC(=O)c3ccccc3N2C(C)=O)cc1 (configuration not stated),4.61% (inactive)
2,COC(=O)c1[nH]c2ccc(F)cc2c1NC(=O)C1=COCCO1,6.4% (inactive)
3,Cn1nc(-c2ccc(Cl)cc2)nc2c(=O)n(C)c(=O)nc1-2,90.7% (active)
4,O=c1c(-c2ccccc2)c(O)c2cccc3c2n1CCC3,5.09% (inactive)
5,CCOC(=O)C1=C(C)N[C@@]2(O)c3ccccc3C(=O)[C@@]12O,5.29% (inactive)
6,O=C(O)CCSCCC(=O)O,-2.7% (inactive)
7,COc1ccc(C2NC(C(=O)O)Cc3c2[nH]c2ccccc32)cc1CN1CCN(c2ccc(F)cc2)CC1 (configuration not stated),6.02% (inactive)
8,Cc1ccccc1-c1nn(-c2ccc(F)cc2F)cc1CNCCN(C)C,-4.06% (inactive)
9,c1ccc(Nc2ccccn2)nc1,-4.7% (inactive)
10,C=CCNC(=S)N1CCc2c([nH]c3ccccc23)C1C (configuration not stated),-0.07% (inactive)
11,COc1ccc2oc(=O)c(-c3nc(C)cs3)cc2c1,3.51% (inactive)
12,Cc1c(O)c(=O)ccn1C,4.09% (inactive)
13,COc1ccc(CCNC(=O)CC(c2ccccc2)c2cccc(C)c2O)cc1OC (configuration not stated),1.59% (inactive)
14,COC(=O)c1ccc(CC(=O)c2ccc(O)cc2O)o1,4.18% (inactive)
15,CCSC(=O)CCCCCCCCCCCO,3.34% (inactive)
16,COc1ccc(N2C(=O)C3C(C2=O)C(C(=O)c2ccccc2)N2CCCC32)cc1 (configuration not stated),2.54% (inactive)
17,COC(=O)C1[C@H]2C(=O)N(Cc3cccs3)C[C@]23C=C[C@H]1O3 (some centres not stated),2.54% (inactive)
18,CC(=O)N1CCN(c2ccc(OC[C@H]3CO[C@](Cn4ccnc4)(c4ccc(Cl)cc4Cl)O3)cc2)CC1,6.45% (inactive)
19,COc1ccc(NC(=S)N2CCN(CCN3C(=O)c4cccc5cccc(c45)C3=O)CC2)cc1,2.54% (inactive)
20,CCOC(=O)C1NN=C(C(=O)c2ccccc2)C1c1ccc(Cl)cc1 (configuration not stated),1.88% (inactive)
21,COC(=O)c1[nH]c2ccccc2c1NC(=O)CN1CCN(C/C=C/c2ccccc2)CC1,0.97% (inactive)
22,CC(=O)c1c(N)nc2n(c1=O)CCCCC2,2.24% (inactive)
23,CS(=O)(=O)Nc1cccc(C(=O)CC2(O)C(=O)Nc3ccc(Br)cc32)c1 (configuration not stated),0.36% (inactive)
24,C[C@]12CC[C@@H]3c4ccc(O)cc4[C@@H](O)C[C@H]3[C@@H]1CC[C@@H]2O,2.58% (inactive)
25,Cc1ccc(C(=O)NCCNC(=O)c2ccccc2)cc1,-2.16% (inactive)

row,SMILES,inhibition
1,CC1(CC(=O)Nc2ccccc2)NC(=S)N(c2ccccc2)N1 (configuration not stated),0.19% (inactive)
2,CC(NC(=O)c1ccc(OC2CCN(Cc3ccccn3)CC2)cc1)c1ccccc1 (configuration not stated),-1.87% (inactive)
3,Cc1cc(OC(=O)CNC(=O)OC(C)(C)C)c2c(C)cc(=O)oc2c1,22.1% (inactive)
4,CC1(C)Cc2nc3oc4c(NCc5ccccc5)ncnc4c3cc2CO1,1.79% (inactive)
5,O=C1Cc2ccccc2C(c2ccccc2)N1 (configuration not stated),0.84% (inactive)
6,Cc1cccc(OCC(=O)Nc2ccc(C(=O)NCC(C)C)cc2)c1,0.21% (inactive)
7,COC(=O)C1=C(C)N(C)C(=S)NC1c1ccc(Cl)cc1 (configuration not stated),0.42% (inactive)
8,CCOC(=O)c1cccc(C(=O)OCC)n1,-2.55% (inactive)
9,Cc1nc2cc3ccccc3cc2c(=O)[nH]1,-2.65% (inactive)
10,NC(=O)[C@@H]1[C@@H]2C(=O)N(c3ccc(F)cc3)C(=O)[C@@H]2[C@H]2C=Cc3ccccc3N21,-1.24% (inactive)
11,CSCCC(NC(=O)OC(C)(C)C)C(=O)Oc1ccc2c(=O)c(-c3ccc4c(c3)OCCO4)coc2c1 (configuration not stated),14.1% (inactive)
12,C/C=C(/C(=C/C)c1ccc(O)cc1)c1ccc(O)cc1,0.21% (inactive)
13,Cc1ccc2c(c1)C1OCCC1C1N2C(=O)C2C(C(=O)O)C3C=CC21O3 (configuration not stated),6.06% (inactive)
14,Cc1cccc(Oc2coc3cc(OC(=O)c4cncc(Br)c4)ccc3c2=O)c1,26.8% (inactive)
15,C/C(=N\NC(=O)c1ccccc1[N+](=O)[O-])c1ccc(Br)s1,-5.19% (inactive)
16,CCOC(=O)c1c(C)oc2c1C(=O)c1ccccc1C2=O,61.9% (active)
17,COc1ccc(N2C(=O)[C@@H]3[C@H](C2=O)[C@H]2c4ccccc4C=CN2[C@@H]3C(C)=O)cc1,37.2% (active)
18,CC(=O)C1=C(O)C(=O)OC1c1ccc(C)cc1 (configuration not stated),3.6% (inactive)
19,COc1ccc(-c2noc(-c3ccccc3-c3ccccc3)n2)cc1,-3.61% (inactive)
20,CC(C)OC(=O)c1ccc(NC(=O)c2cncc(Br)c2)cc1,3.13% (inactive)
21,CC(=O)N1CC23C=CC(CC2CC12CCCCCC2)O3 (configuration not stated),0.84% (inactive)
22,O=C(CCc1ccccc1)Nc1ccccc1C(F)(F)F,-2.28% (inactive)
23,COc1cc(CNCCc2ccccc2F)ccc1OCC(=O)N1CCCCC1,-1.57% (inactive)
24,CC1(C)Cc2ccccc2C(C(Cc2ccccc2)C(N)=O)=N1 (configuration not stated),1.19% (inactive)
25,CC(=O)c1cc2c(cc1NC(=O)c1ccco1)OCCO2,-1.18% (inactive)

row,SMILES,inhibition
1,O=c1oc2c(CN3CCCCC3)c(O)ccc2c2c1CCCCC2,-1.21% (inactive)
2,COC1=C(N)C(=O)c2nc(-c3nc(C(=O)O)c(C)c(-c4ccc(OC)c(OC)c4O)c3N)ccc2C1=O,92.5% (active)
3,CCOC(=O)C1C(=O)CC(C)(O)C(C(=O)OCC)C1/C=C/c1ccccc1 (configuration not stated),0.16% (inactive)
4,CCNCCC(CCC(C)C)c1ccc2c(c1)OCO2 (configuration not stated),2.15% (inactive)
5,O=C(NCCC(c1ccccc1)c1ccco1)c1cccs1 (configuration not stated),-4.26% (inactive)
6,O=C(O)CCn1c(=S)n(CCC(=O)O)c2ccccc21,3.98% (inactive)
7,COc1ccc2[nH]cc(C(=O)CCl)c2c1,2.86% (inactive)
8,Nc1nnc(CSCc2ccc(Cl)cc2Cl)s1,3.81% (inactive)
9,COc1ccc(NS(=O)(=O)c2ccc(N)cc2)nn1,0.73% (inactive)
10,O=C1c2cccc3cccc(c23)C(=O)N1c1ccccn1,-4.66% (inactive)
11,COc1ccc2c(c1OC)C(=O)OC2C1c2c(cc3c(c2OC)OCO3)CCN1C (configuration not stated),7.1% (inactive)
12,OCC1CCN(Cc2cn(Cc3ccccc3)nc2-c2cc3ccccc3o2)CC1,-3.81% (inactive)
13,C=C(C)Cn1c(NCCOC)nc2c1c(=O)[nH]c(=O)n2C,1.67% (inactive)
14,COc1ccc(C2=C(CN(C)C)C(c3ccccc3)c3ccccc3O2)cc1 (configuration not stated),-1.24% (inactive)
15,CC(C)C[C@H](NC(=O)[C@@H]1Cc2ccccc2CN1C(=O)OC(C)(C)C)C(=O)NCC1CCC(C(=O)O)CC1 (some centres not stated),0.39% (inactive)
16,CC(=O)OC1c2c(ccc3ccc(=O)oc23)OC(C)(C)C1OC(=O)CC(C)C (configuration not stated),3.34% (inactive)
17,Cc1cccc(C)c1NS(=O)(=O)c1ccc(NC(=O)c2ccc(Cl)c([N+](=O)[O-])c2)cc1,5.98% (inactive)
18,O=C(O)c1cnccn1,1.59% (inactive)
19,CC(C)C(=O)Nc1c(O)c2ccccc2[nH]c1=O,-3.74% (inactive)
20,NC[C@H]1O[C@H](O[C@H]2[C@H](O)[C@@H](O[C@H]3O[C@H](CO)[C@@H](O)[C@H](N)[C@H]3O)[C@H](N)C[C@@H]2N)[C@H](N)C[C@@H]1O,0.78% (inactive)
21,C[C@H](NC(=O)Nc1ccccc1F)C(=O)O,3.34% (inactive)
22,O=C1OC(c2ccccc2)=C/C1=C/c1cccs1,-2.45% (inactive)
23,O=C(NCCc1nc2ccccc2[nH]1)c1cccc(Br)c1,2.09% (inactive)
24,COc1cccc(OC)c1C(=O)NCCSC1CCCCC1,-2.94% (inactive)
25,CC(=O)NC1C(OCCOc2ccc(Cl)cc2Cl)OC(COC(C)=O)C(OC(C)=O)C1OC(C)=O (configuration not stated),2.94% (inactive)

row,SMILES,inhibition
1,O=C1NCC2=C1C(c1ccccc1)Nc1ccccc1N2 (configuration not stated),58.3% (active)
2,CC(=O)[C@@]1(O)CC[C@H]2[C@@H]3CCC4=CC(=O)CC[C@]4(C)[C@H]3[C@@H](O)C[C@@]21C,-0.33% (inactive)
3,COc1cc(NC(=S)NN2CCN(C)CC2)cc(OC)c1OC,-5.47% (inactive)
4,CC1(C)CC(=O)C(C2(O)C(=O)Nc3ccccc32)CO1 (configuration not stated),7.91% (inactive)
5,Cn1nc(-c2ccccn2)nc2c(=O)n(C)c(=O)nc1-2,98.2% (active)
6,CC12CCC(C(=O)NNc3ccccc3)(C(=O)C1=O)C2(C)C (configuration not stated),-2.07% (inactive)
7,C[N+](C)(C)CCCC(=O)c1ccc2c(c1)OCO2,3.91% (inactive)
8,CC(NC(=O)OCc1ccccc1)C(=O)N1CC(O)CC1C(=O)O (configuration not stated),6.64% (inactive)
9,CN(C)C(=O)C12CCC(C)(c3nc4ccccc4nc31)C2(C)C (configuration not stated),3.6% (inactive)
10,COc1ccc(CNC(=O)c2c(O)c3cccc4c3n(c2=O)CCC4)cc1,4.58% (inactive)
11,Cc1nc(C2CC(=O)OC23CCCCC3)cs1 (configuration not stated),-0.47% (inactive)
12,O=C1OC(Nc2ccc3c(c2)OCO3)c2ccccc21 (configuration not stated),3.54% (inactive)
13,CCOC(=O)n1c(=O)oc2ccccc21,-6.44% (inactive)
14,CC(C)NC(=O)c1ccc(C(C)C)cc1,-2.74% (inactive)
15,CC(C)(C)C(=O)Nc1cccc(OC(F)(F)C(F)Cl)c1 (configuration not stated),3.96% (inactive)
16,CCOC(=O)C(NC(C)=O)C(O)c1ccc([N+](=O)[O-])cc1 (configuration not stated),3% (inactive)
17,c1ccc(-c2ccccn2)nc1,0.78% (inactive)
18,CSCCC(NC(=O)/C(=C/c1ccc2c(c1)OCO2)NC(=O)c1cccc([N+](=O)[O-])c1)C(=O)O (configuration not stated),-0.41% (inactive)
19,CCCCC/C=C\C[C@H](O)/C=C/c1cccc(C[C@H](O)CCCCO)n1,4.29% (inactive)
20,CC(=O)OC[C@H]1O[C@@H](Sc2cccc3cccnc23)[C@H](OC(C)=O)[C@@H](OC(C)=O)[C@H]1OC(C)=O,1.27% (inactive)
21,COc1ccc(N2C(=O)C3CCCN3C2=O)cc1 (configuration not stated),4.89% (inactive)
22,CC(=O)OCC1OC(n2ccc(=O)[nH]c2=O)C(O)C1O (configuration not stated),1.17% (inactive)
